# An excerpt weighted towards active compounds, which were near 1.8% of everything screened.
# DDE Tn6 FP inh – DD(E)-Tn6 binding inhibition, primary FP screen | inhibition, % at 8.3 µM | Fibrin DD(E) TRITC-Tn6 fluorescence polarization displacement | AID 720509 | 370,000 compounds, 0.21% hits | P02675;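 active = inhibition above a per-campaign cutoff: mean of compounds within control limits plus 3 SD, cut at about 15% in these data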;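 also: 0% = median of all compound wells on the plate and 100% = blocking peptide control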
# CAL PDZ FP-1 – human CAL PDZ-peptide interaction inhibition; Q9HD26; purified CAL PDZ, TMR-peptide fluorescence polarization, 1 h; inhibition, % at 20 µM; 330,000 compounds, 0.02% hits; AID 504414;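 active = highest replicate inhibition of at least 40%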;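 also: plate controls were DMSO neutral control wells for no effect and unlabeled competitor peptide control wells for full effect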
#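 Material: tagged CAL PDZ protein CerCALP, purified; buffer or medium: sodium phosphate/NaCl buffer pH 7.4 with TCEP, IgG, Thesit; also added: fluorescent TMR peptide probe; schedule: 1 h incubation at room temperature before polarization reading; technique: fluorescence polarization from S- and P-plane intensities, G-factor corrected; control set: unlabelled peptide and DMSO controls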
# ARNT-TACC3 inh – disruptors of human ARNT/TACC3 interaction; Q9Y6A5; 390,000 compounds, 0.66% hits; inhibition, % at 9.99 µM; AlphaScreen His-ARNT PAS-B/GST-TACC3 binding, luminescence; TACC3 fragment carries E629A point mutation; AID 623870;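 active = mean inhibition of replicates at least 50% and at least half of replicates each reaching 50%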;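 also: 0% = complete ARNT plus TACC3 wells and 100% = ARNT alone without TACC3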
# CAL PDZ FP-2 – inhibitors of human CAL PDZ peptide binding; Q9HD26; 300,000 compounds, 0.92% hits; inhibition, % at 24.9 µM; AID 602252; purified CAL PDZ, TMR-peptide fluorescence polarization, 1 h;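 active = mean inhibition of at least 30% with at least half of replicates also reaching 30%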;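 also: 0% = DMSO neutral control and 100% = excess unlabeled competitor peptide PRC23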
# GRK2 aptamer HTS – human GRK2 inhibition via aptamer displacement | P25098 | bead flow cytometry, FAM-aptamer displacement from GRK2 | inhibition of aptamer binding, % at 10 µM | 330,000 compounds, 0.59% hits | AID 488847;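 active = inhibition of aptamer binding above 40%, roughly 3 SD of noise, on plates passing a quality check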;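 also: median bead fluorescence of bound FAM aptamer so fluorescent compounds give negative values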
# Target sequence (P25098 whole entry, looked up): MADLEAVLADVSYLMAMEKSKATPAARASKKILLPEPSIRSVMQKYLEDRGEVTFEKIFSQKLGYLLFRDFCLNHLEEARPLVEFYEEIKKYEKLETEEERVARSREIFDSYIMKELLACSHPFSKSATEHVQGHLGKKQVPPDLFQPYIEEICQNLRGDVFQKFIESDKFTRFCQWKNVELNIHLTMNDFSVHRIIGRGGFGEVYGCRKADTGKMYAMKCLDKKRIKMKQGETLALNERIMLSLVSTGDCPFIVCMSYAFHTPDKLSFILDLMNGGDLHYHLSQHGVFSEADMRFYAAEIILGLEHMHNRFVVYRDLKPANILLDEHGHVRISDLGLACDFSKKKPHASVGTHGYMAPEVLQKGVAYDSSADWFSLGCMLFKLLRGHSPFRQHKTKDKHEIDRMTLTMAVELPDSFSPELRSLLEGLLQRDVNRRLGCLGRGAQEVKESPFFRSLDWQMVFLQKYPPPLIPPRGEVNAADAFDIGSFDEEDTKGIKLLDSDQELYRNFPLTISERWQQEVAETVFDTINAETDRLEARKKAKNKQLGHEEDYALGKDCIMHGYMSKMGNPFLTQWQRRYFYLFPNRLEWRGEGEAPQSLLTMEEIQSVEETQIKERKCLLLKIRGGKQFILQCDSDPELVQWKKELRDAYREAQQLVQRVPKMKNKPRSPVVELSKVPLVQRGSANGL
# Tn7 DDE FP – inhibitors of Tn7 peptide binding to human fibrin DD(E); FP displacement of FITC-Tn7 peptide from fibrin DD(E); 0% = median of compound wells per plate; inhibition, % at 8.3 µM; 370,000 compounds, 0.13% hits; AID 720508;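 active = inhibition above the mean of compounds falling within the control limits plus 3 SD of them, cut at about 14% in these data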;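 also: 0% = plate median of compound wells and 100% = 10 µM Aha-Tn7 peptide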
#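 Assay system: human fibrin DD(E). Input: DD(E) 2 µM final. Medium: Tris buffer with calcium and detergent, pH 7.8. Compound dosing: single point at 8.3 µM. Timing: 10 min plus 3 h, room temperature. Technique: fluorescence polarization of the labelled Tn7 tracer. Read-out: percent inhibition. Replicates: singlicate testing.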
# Tn7 DDE conf – confirmation of inhibitors of Tn7 binding to human fibrin DD(E) | AID 720628 | 460 compounds, 5% hits | FP displacement of TRITC-Tn7 peptide from DD(E); 0% set at plate's compound-well median | shares compounds with Tn7 DDE FP | inhibition, % at 8.3 µM;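 active = inhibition above the campaign cutoff, the mean of compounds within control limits plus 3 SD, cut at about 14% in these data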;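 also: 100% = median FP of high control wells holding Aha-Tn7 inhibitor peptide; displacers lower polarization since freed probe rises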
# DDE Tn7 FP ctr – DD(E)-Tn7 binding inhibition, counter-screen; shares compounds with Tn7 DDE FP; fibrin DD(E), TRITC-Tn7 probe displacement, fluorescence polarization; inhibition, % at 8.3 µM; 460 compounds, 3% hits;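 active = inhibition above the cutoff, the mean of compounds lying between the control bounds plus 3 SD of those compounds, cut at about 17% in these data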;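 also: 0% = median of compound sample wells and 100% = excess unlabeled Aha-Tn7 peptide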
# DDE Tn6 FP ctr – counter-screen hit for Tn6 peptide-fibrin DD(E) binding disruption; shares compounds with DDE Tn6 FP inh; TRITC-Tn6 fluorescence polarization displacement; 0% = median of compound wells, not DMSO; inhibition, % at 8.3 µM; 680 compounds, 2% hits;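 active = inhibition above the mean of test compounds lying between the control limits plus 3 SD of those, cut at about 14% in these data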;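 also: 0% = median of compound wells and 100% = wells with Aha-Tn7 blocking peptide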
# Tn6 DDE conf – DD(E)-Tn6 binding inhibition, FP confirmation; 680 compounds, 10% hits; AID 720631; shares compounds with DDE Tn6 FP inh; FP displacement of TRITC-Tn6 peptide from DD(E); 0% = per-plate median of test wells; inhibition, % at 8.3 µM;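 active = inhibition above the mean of compounds lying within the control limits plus 3 SD, cut at about 16% in these data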;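 also: 100% = high control wells holding a competing inhibitor peptide at 10 µM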
# An asterisk follows results filed as active; nt = no result shown; + = active, no number.
SMILES,DDE Tn6 FP inh,CAL PDZ FP-1,ARNT-TACC3 inh,CAL PDZ FP-2,GRK2 aptamer HTS,Tn7 DDE FP,Tn7 DDE conf,DDE Tn7 FP ctr,DDE Tn6 FP ctr,Tn6 DDE conf
COc1ccc(C2=Nc3ccccc3NC(=O)C2N(Cc2ccccc2)C(=O)C2=NNC(=O)CC2)cc1 (stereo not drawn),-3.6,nt,nt,nt,nt,3.0,nt,nt,nt,nt
CCOc1ccc(C(=O)Nc2nnc(C3=COCCO3)o2)cc1,4.9,-3.8,27.1,-0.4,0.0,-1.0,nt,nt,nt,nt
Cc1c(NS(=O)(=O)c2cc([N+](=O)[O-])ccc2Cl)c(=O)n(-c2ccccc2)n1C,0.5,0.4,5.5,-4.0,0.0,14.1*,-6.4,-10.3,nt,nt
CCC(Sc1nc2ncccc2[nH]1)C(=O)NC1CCCC1 (stereo not drawn),18.0*,0.0,4.9,nt,0.0,-1.2,nt,nt,0.5,-1.3
O=C1C=C(N2CCOCC2)c2cccc3cccc1c23,31.1*,nt,nt,nt,nt,24.6*,7.3,7.6,7.3,7.6
O=C(NCCS(=O)(=O)N1CCN(c2ccccc2F)CC1)c1cccs1,16.8*,-0.5,-4.9,-6.8,0.0,8.7,nt,nt,6.1,-3.8
CCOC(=O)C1(Cc2ccccc2C)CCCN(S(=O)(=O)CC)C1 (stereo not drawn),-0.3,-0.2,-8.4,-0.2,1.0,-3.8,nt,nt,nt,nt
O=C(O)c1ccc(S(=O)(=O)c2ccc3c(c2)C(=O)N(c2ccc(O)cc2)C3=O)cc1,47.7*,-0.4,-1.8,-1.3,3.0,-0.4,nt,nt,2.1,1.4
Cc1ccc(S(=O)(=O)N2CCOCC2)cc1C(=O)Nc1nc(-c2cccnc2)cs1,-10.3,-2.0,4.0,0.6,3.0,2.8,nt,nt,nt,nt
Cc1cccc(NC(=O)C2CCN(S(=O)(=O)c3ccc(Cl)cc3)CC2)n1,16.6*,0.5,2.7,nt,2.0,6.0,nt,nt,-2.8,-5.0
C[C@H]1CN([C@@H](C)CO)C(=O)c2cc(NC(=O)Nc3ccc(C(F)(F)F)cc3)ccc2O[C@@H]1CN(C)S(=O)(=O)c1ccc(Cl)cc1,nt,nt,-2.0,nt,nt,nt,nt,nt,nt,nt
O=C(NCc1ccccn1)c1ccco1,7.3,-2.1,-1.3,-0.1,0.0,1.1,nt,nt,nt,nt
O=C1NC(=S)SC1=Cc1cccs1,7.9,-1.7,6.3,nt,nt,14.1*,-6.5,-7.8,nt,nt
C[C@@H]1CN([C@@H](C)CO)C(=O)c2cc(NS(=O)(=O)c3ccc(F)cc3)ccc2O[C@@H](C)CCCCO[C@H]1CN(C)Cc1ccncc1,nt,nt,23.6,nt,nt,nt,nt,nt,nt,nt
CCOC(=O)NC(=O)/C(C#N)=C\Nc1sccc1C(=O)OC,16.1*,0.9,19.9,-4.2,1.0,16.8*,1.1,1.9,1.1,1.9
C[C@H](CO)N1C[C@H](C)[C@@H](CN(C)C(=O)CCC(F)(F)F)OCCCC[C@H](C)Oc2ccc(N(C)C)cc2C1=O,nt,nt,2.2,nt,nt,nt,nt,nt,nt,nt
COc1ccc([C@@H]2C[C@@H](c3ccccc3)Oc3c(C)ccc(C(C)C)c32)cc1,-4.4,nt,nt,nt,1.0,14.2*,10.0,7.0,nt,nt
COc1ccc(CNC(=O)C[C@H]2C[C@H](C(=O)N3CCOCC3)[C@@]3(C)c4[nH]c5cc(-c6ccco6)ccc5c4CCN3C2=O)cc1OC,114.5*,-1.2,0.5,2.6,3.0,45.8*,2.4,0.5,2.4,0.5
COc1ccc(C(=O)N2CCN(c3ccc(NC(=O)c4ccco4)cc3)CC2)cc1,-0.6,-2.2,-1.2,0.9,0.0,14.4*,-1.7,-6.5,nt,nt
CN(C)c1ccc(C=Cc2nccc3ccccc23)cc1,130.6*,nt,nt,nt,nt,29.5*,1.6,54.1*,1.6,54.1*
CN(C)C(CNC(=O)c1ccc(-c2ccccc2)cc1)c1ccccc1 (stereo not drawn),-8.5,-4.7,3.3,-3.4,0.0,-3.5,nt,nt,nt,nt
COc1ccc(CN2CCC(CNC(=O)Nc3ccc(Cl)cc3)CC2)cc1,5.5,nt,nt,nt,nt,0.9,nt,nt,nt,nt
COc1ccc(C)cc1S(=O)(=O)N1CCN(c2ccccc2)CC1,16.4*,0.1,-5.0,1.9,1.0,3.4,nt,nt,1.6,2.2
COc1ccc(S(=O)(=O)Nc2ccc3c(c2)n(C)c(=O)n3C)cc1OC,2.0,-0.4,-10.1,1.9,0.0,-1.5,nt,nt,nt,nt
O=C1C(N2CCOCC2)=Cc2cccc3cccc1c23,37.9*,nt,nt,nt,nt,21.9*,-0.1,16.5*,-0.1,16.5*
SMILES,DDE Tn6 FP inh,CAL PDZ FP-1,ARNT-TACC3 inh,CAL PDZ FP-2,GRK2 aptamer HTS,Tn7 DDE FP,Tn7 DDE conf,DDE Tn7 FP ctr,DDE Tn6 FP ctr,Tn6 DDE conf
C[C@@H]1CN([C@@H](C)CO)S(=O)(=O)c2ccc(C#CC3CC3)cc2O[C@H]1CN(C)Cc1ccccc1F,nt,nt,8.6,nt,nt,nt,nt,nt,nt,nt
Cc1cc(C(=O)COC(=O)c2ccc(N)c([N+](=O)[O-])c2)c(C)n1-c1ccc2c(c1)OCO2,2.6,-2.5,8.5,-4.6,6.0,-2.8,nt,nt,nt,nt
N#CC1=C(N)Oc2ccc3ccc(O)cc3c2C1c1ccsc1 (stereo not drawn),168.6*,-0.5,nt,-1.5,nt,22.9*,7.8,37.8*,7.8,37.8*
COc1ccc(-c2cc(C(=O)Nc3ccccc3)on2)cc1,22.4*,-1.4,1.6,nt,1.0,-2.3,nt,nt,3.3,-0.6
C[C@@H]1CCCCO[C@H](CN(C)C(=O)Nc2cccc3ccccc23)[C@@H](C)CN([C@@H](C)CO)C(=O)c2cc(NS(C)(=O)=O)ccc2O1,nt,nt,34.0,nt,nt,nt,nt,nt,nt,nt
COCC(=O)Nc1ccc2c(c1)C(=O)N(C)C[C@@H](OC)[C@@H](C)CN(C)[C@H](C)CO2,nt,nt,13.4,nt,nt,nt,nt,nt,nt,nt
Cc1nnc(SCc2nnc(-c3ccccc3)o2)n(N)c1=O,3.1,-1.2,-2.8,-0.3,10.0,-2.1,nt,nt,nt,nt
CN1C(=O)NC(c2ccccc2[N+](=O)[O-])C2=C1CCCC2=O (stereo not drawn),44.7*,1.8,8.7,9.8,2.0,5.4,nt,nt,-5.9,20.5*
O=C1CCN2C=Nc3cccc4ccc1c2c34,3.1,-1.2,5.6,-0.8,0.0,62.7*,30.2*,-8.0,nt,nt
Nc1cnccc1C(=O)O,45.9*,0.0,15.1,-1.8,1.0,13.8*,-1.7,-3.1,-1.7,-3.1
C=C(C)c1nc(N)nc(N)n1,-13.5,-2.3,-5.2,-2.4,1.0,-4.3,nt,nt,nt,nt
Fc1cccc(Cl)c1CNc1ccc(N2CCCC2)cc1,20.4*,0.0,1.4,-1.0,0.0,1.6,nt,nt,1.3,1.0
COc1cc([N+](=O)[O-])ccc1NC(=O)/C=C\C(=O)O,3.5,-1.3,1.0,-1.0,0.0,5.3,nt,nt,nt,nt
